Tested on: normal human fibroblasts (NHFB)
Test: SRB cytotoxicity assay in normal human fibroblasts
Type: cell-based
Settings: Fibroblast, read-out: EC50 NHFB

Compound	EC50 [µM]
CN(C)c1ccc(/C=C2/SC(=Nc3ccccc3)NC2=O)cc1 [Compound 1]	> 100
CCN(CC)c1ccc(/C=C2/SC(Nc3ccccc3)=NC2=O)cc1 [Compound 2]	> 100
O=C1N=C(Nc2ccccc2)S/C1=C/c1ccc(N2CCOCC2)cc1 [Compound 3]	> 100
O=C1N=C(Nc2ccccc2)S/C1=C/c1ccc(N2CCNCC2)cc1 [Compound 5]	> 100
CN(C)c1ccc(/C=C2/SC(N(c3ccccc3)c3ccccc3)=NC2=O)cc1 [Compound 26]	> 100
CCN(CC)c1ccc(/C=C2/SC(N(c3ccccc3)c3ccccc3)=NC2=O)cc1 [Compound 27]	> 100
CCN(CC)c1ccc(/C=C2/SC(N(C)c3ccccc3)=NC2=O)cc1 [Compound 32]	> 100
CN(C1=NC(=O)/C(=C\c2ccc(N3CCOCC3)cc2)S1)c1ccccc1 [Compound 33]	> 100

Tested on: NSCLC cell line H460
Test: SRB cytotoxicity assay in NSCLC cell line H460
Type: cell-based
Settings: H460 and H460TaxR
In short: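 Sulforhodamine B (SRB) viability assay in H460 cells, run alongside drug-resistant H460TaxR and normal human fibroblasts (NHFB). The initial screen used a single test-compound concentration of 10 µM. DMSO served as the negative control, and viability in DMSO was set to 100%. Selected compounds were also tested across a range of doses in H460 and H460TaxR to give dose-dependent cytotoxicity.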

Compound	anti-cancer activity (in words)
O=C1N=C(Nc2ccccc2)S/C1=C/c1ccc(N2CCNCC2)cc1 [Compound 5]	reduced anticancer activity
O=C1N=C(Nc2ccc(O)cc2)S/C1=C/c1ccc(N2CCNCC2)cc1 [Compound 10]	reduced anticancer activity
Cc1ccccc1NC1=NC(=O)/C(=C\c2ccc(N3CCNCC3)cc2)S1 [Compound 25]	reduced anticancer activity
CN(C1=NC(=O)/C(=C\c2ccc(N3CCOCC3)cc2)S1)c1ccccc1 [Compound 33]	weak anti-cancer effects
CN1CCN(c2ccc(/C=C3/SC(N(C)c4ccccc4)=NC3=O)cc2)CC1 [Compound 34]	weak anti-cancer effects
CN(C1=NC(=O)/C(=C\c2ccc(N3CCNCC3)cc2)S1)c1ccccc1 [Compound 35]	weak anti-cancer effects

Same assay, conditions: H460 and H460TaxR, compared to compound 1

Compound	improvement in anti-cancer activity (EC50) [fold]
CN(C)c1ccc(/C=C2/SC(N(C)c3ccccc3)=NC2=O)cc1 [Compound 31]	10

Same assay, conditions: single concentration 10 µM, SRB, H460 and H460TaxR versus NHFB

Compound	cytoselective anti-cancer effects in H460 and H460TaxR cells (in words)
CN(C)c1ccc(/C=C2/SC(=Nc3ccccc3)NC2=O)cc1 [Compound 1]	good cytoselective anti-cancer effects
CCN(CC)c1ccc(/C=C2/SC(Nc3ccccc3)=NC2=O)cc1 [Compound 2]	good cytoselective anti-cancer effects
CN1CCN(c2ccc(/C=C3/SC(Nc4ccccc4)=NC3=O)cc2)CC1 [Compound 4]	good cytoselective anti-cancer effects
CN(C)c1ccc(/C=C2/SC(=Nc3ccccc3Cl)NC2=O)cc1 [Compound 11]	good cytoselective anti-cancer effects
CCN(CC)c1ccc(/C=C2/SC(Nc3ccccc3Cl)=NC2=O)cc1 [Compound 12]	good cytoselective anti-cancer effects
Cc1ccccc1/N=C1\NC(=O)/C(=C\c2ccc(N(C)C)cc2)S1 [Compound 21]	good cytoselective anti-cancer effects
CCN(CC)c1ccc(/C=C2/SC(Nc3ccccc3C)=NC2=O)cc1 [Compound 22]	good cytoselective anti-cancer effects
CN(C)c1ccc(/C=C2/SC(N(C)c3ccccc3)=NC2=O)cc1 [Compound 31]	potent cytoselective anti-cancer activity
CCN(CC)c1ccc(/C=C2/SC(N(C)c3ccccc3)=NC2=O)cc1 [Compound 32]	potent cytoselective anti-cancer activity

Tested on: not listed separately
Test: high throughput aqueous solubility assay
Type: physicochemical
Settings: compared to compound 1

improvement in aqueous solubility [fold]	Compound
5	CN(C)c1ccc(/C=C2/SC(N(C)c3ccccc3)=NC2=O)cc1 [Compound 31]

Same assay, conditions: comparison within libraries

Compound	aqueous solubility (in words)
O=C1N=C(Nc2ccccc2)S/C1=C/c1ccc(N2CCNCC2)cc1 [Compound 5]	largest improvement in aqueous solubility
O=C1N=C(Nc2ccc(O)cc2)S/C1=C/c1ccc(N2CCNCC2)cc1 [Compound 10]	largest improvement in aqueous solubility
Cc1ccccc1NC1=NC(=O)/C(=C\c2ccc(N3CCNCC3)cc2)S1 [Compound 25]	largest improvement in aqueous solubility
CCN(CC)c1ccc(/C=C2/SC(N(C)c3ccccc3)=NC2=O)cc1 [Compound 32]	did not improve solubility
CN(C1=NC(=O)/C(=C\c2ccc(N3CCOCC3)cc2)S1)c1ccccc1 [Compound 33]	significantly better
